Assay results published in article PMC8652384 (Experimental and Therapeutic Medicine, 2021).
Read-outs that look alike come from different tables or passages of the source. Blank lines part the entries; values can stand above or below the molecule they belong to. Residues, ends and D or L forms follow the SMILES beside them. *: point of attachment. Cbz = O=C(OCc1ccccc1)*

Tests used:
integrin α4 [1] = molecular target: T1, integrin α4 (Homo sapiens, UniProt P05556+P13612); experiment: Western blot analysis of integrin α4 protein; type: cell-based; conditions: MG132 1 µM; 96 h; LAX7R, LAX53, LAX56, REH
primary ALL = conditions: cited from earlier work
HUVECs = experiment: Endothelial tube formation assay; type: cell-based, human; conditions: data not shown
Procedure, shortened: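 HUVECs (4-6x10^4/well) pre-treated 30 min at 37°C with test compound (0, 5 or 25 µM) or a reference α4 antagonist (0 or 25 µM), then seeded on Matrigel-coated wells for 4-6 h at 37°C, 5% CO2. Three fields per well imaged by phase contrast (x100); nodes, segments, meshes and total area quantified by image analysis.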

[2] = cited from earlier work
integrin α4 [3] = molecular target: T1, integrin α4; conditions: cited from earlier work
VLA-4 = VLA-4 (Homo sapiens, UniProt P05556+P13612); experiment: VLA-4 conformation activation assay; type: binding; conditions: LAX7R and TXL3 cells; without 5 mM Mn2+
Procedure, shortened: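 LAX7R or TXL3 cells, 1x10^6/ml in HEPES buffer pH 7.4 with 0.1% HSA, Ca2+ and Mg2+, incubated 30 min at 37°C with test compound (0-100 µM) or human VCAM-1 ([…]), 10% PE-HUTS-21, ±5 mM Mn2+. DAPI added during final 5 min. PE MFI read on viable cells by flow cytometry; isotype control gave nonspecific binding. Occupancy curves fitted by variable-slope sigmoidal model.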

Molecule: CC(C)C[C@@H](C=O)NC(=O)[C@H](CC(C)C)NC(=O)[C@H](CC(C)C)NC(=O)OCc1ccccc1 [MG132] (Cbz-Leu-Leu-Leu-aldehyde)
restoration of α4 decreased by AVA4746 (25 µM) (integrin α4 [1]): partially restored by MG132 in all cases apart from LAX56

Molecule: CCCC[C@H](NC(=O)N[C@@H](CC(=O)O)c1ccc2c(c1)OCO2)C(=O)N(Cc1cccs1)Cc1cccs1 [TBC3486]
survival of mice with primary ALL (primary ALL): prolonged the survival of the mice

Molecule: natalizumab [NZM]
angiogenesis inhibition (HUVECs): no statistical differences | progressive multifocal leukoencephalopathy ([2]; patients treated with NZM): progressive multifocal leukoencephalopathy can arise | patients with antibodies against natalizumab ([2]; patients with Crohn's disease): 7% | patients with antibodies against natalizumab ([2]; patients with MS): 11% | de-adhesion of B-ALL cells from VCAM-1 (integrin α4 [3]): can cause the de-adhesion of B-ALL cells from VCAM-1

conformation changes corresponding to VLA-4 activation (VLA-4): little conformation changes
Molecule: vascular cell adhesion molecule-1 [VCAM-1]
